Results as given in ChEMBL document CHEMBL4342471, “Discovery of Thieno[2,3-d]pyrimidine-Based Hydroxamic Acid Derivatives as Bromodomain-Containing Protein 4/Histone Deacetylase Dual Inhibitors Induce Autophagic Cell Death in Colorectal Carcinoma Cells” (J Med Chem, 2020).
pIC50: −log10 of the molar value. Calls of active or inactive are those of the source. No cut-off for these calls is given here.

Assays:
[1] = target: Bromodomain-containing protein 3 (Homo sapiens, UniProt Q15059); test: Inhibition of human recombinant His-tagged BRD3 BD2 domain expressed in Escherichia coli BL21(DE3)-R3-pRARE2 cells by AlphaScreen assay
[2] = Toxicity in BALB/cAnNCrl mouse xenografted with human HCT116 cells assessed as effect on kidney morphological changes at 15 to 30 mg/kg, po administered on day 1 to day 19 measured on day 19 by hematoxylin and eosin staining based assay; type: organism-based; details: in vivo
Procedure, shortened: (§1)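 HCT-116 xenograft mice dosed orally at 15 or 30 mg/kg for 19 days, saline as vehicle control; body weights tracked, and main organs sectioned and H&E-stained at study end.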

HCT-116 [3] = test: Induction of apoptosis in human HCT116 cells assessed as necrotic cells at 0.2 uM by Annexin-V FITC/propidium iodide staining-based flow cytometry (reference value: 0.304 %); type: functional
[4] = Half life in Sprague-Dawley rat at 30 mg/kg, po measured up to 1440 mins by UPLC-QTOF/MS analysis; type: ADME, organism-based; details: in vivo
Mus musculus = test: Increase in phosphorylated STAT3 expression in tumor tissue of BALB/cAnNCrl mouse xenografted with human HCT116 cells at 15 to 30 mg/kg, po administered on day 1 to day 19 measured on day 19 by immunohistochemical analysis; type: functional, organism-based
Procedure, shortened: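 HCT-116 xenograft mice were dosed orally at 15 or 30 mg/kg, or 30 mg/kg for reference agents, for 19 days, with vehicle or saline controls. Tumor sections were stained for Ki-67, c-Myc, Ac-H3, BRD4, LC3-II, LIFR and p-STAT3 by immunohistochemistry, and TUNEL staining was used as the apoptosis marker.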

SW-620 = test: Antiproliferative activity against human SW620 cells assessed as reduction in cell viability measured after 24 to 48 hrs by MTT assay; type: functional, cell-based
SW480 = test: Cytotoxicity against human SW480 cells assessed as reduction in cell viability; type: functional, cell-based
Procedure, shortened: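 Antiproliferative IC50 values were measured by MTT assay across a panel of colorectal carcinoma cell lines and normal colorectal epithelial cells.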

HCT-116 [5] = test: Induction of apoptosis in human HCT116 cells assessed as late apoptotic cells at 0.5 uM by Annexin-V FITC/propidium iodide staining-based flow cytometry (reference value: 3.51 %); type: functional
Homo sapiens = species: Homo sapiens; test: Inhibition of BRD4/HDAC in human HCT116 cells assessed as inhibition of IL6-JAK-STAT3 signaling pathway by measuring decrease in STAT3 phosphorylation at 0.5 uM after 24 hrs by Western blot analysis; type: cell-based
Procedure, shortened: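 HCT-116 cells treated 24 h with 0.5 µM, 5.0 µM or 10 µM test agent depending on compound; OSMR, LIFR and downstream pathway proteins detected by western blot.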

[6] = Toxicity in BALB/cAnNCrl mouse xenografted with human HCT116 cells assessed as effect on heart morphological changes at 15 to 30 mg/kg, po administered on day 1 to day 19 measured on day 19 by hematoxylin and eosin staining based assay; type: organism-based; details: in vivo; procedure, shortened: as §1
Histone deacetylase 4 = Histone deacetylase 4 (Homo sapiens, UniProt P56524); test: Inhibition of HDAC4 (unknown origin) using biotinylated histone H3 KAc peptide (1 to 21 residues) as substrate by HTRF assay
[7] = target: Bromodomain-containing protein 4 (Homo sapiens, UniProt O60885); test: Inhibition of BRD4 in human HCT116 cells transfected with ATG5 siRNA assessed as induction of autophagy by measuring p62 degradation at 0.5 uM by Western blot analysis; type: cell-based
Procedure, shortened: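 HCT-116 cells first transfected with ATG5 siRNA or scramble siRNA; after silencing, exposed to 0.5 µM test agent or normal saline, then ATG5, AMPKα, p-AMPKα, p62 and LC3 protein assessed by western blot.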

Histone deacetylase 9 = Histone deacetylase 9 (Homo sapiens, UniProt Q9UKV0); test: Inhibition of HDAC9 (unknown origin) using biotinylated histone H3 KAc peptide (1 to 21 residues) as substrate by HTRF assay
HCT-116 [8] = test: Induction of apoptosis in human HCT116 cells assessed as early apoptotic cells at 0.2 uM by Annexin-V FITC/propidium iodide staining-based flow cytometry (reference value: 2.8 %); type: functional
[9] = target: Polyamine deacetylase HDAC10 (Homo sapiens, UniProt Q969S8); test: Inhibition of HDAC10 (unknown origin) using biotinylated histone H3 KAc peptide (1 to 21 residues) as substrate by HTRF assay
Histone deacetylase 7 = target: T1, Histone deacetylase 7 (Homo sapiens, UniProt Q8WUI4); test: Inhibition of HDAC7 (unknown origin) using biotinylated histone H3 KAc peptide (1 to 21 residues) as substrate by HTRF assay
T1 sequence (Q8WUI4 whole entry): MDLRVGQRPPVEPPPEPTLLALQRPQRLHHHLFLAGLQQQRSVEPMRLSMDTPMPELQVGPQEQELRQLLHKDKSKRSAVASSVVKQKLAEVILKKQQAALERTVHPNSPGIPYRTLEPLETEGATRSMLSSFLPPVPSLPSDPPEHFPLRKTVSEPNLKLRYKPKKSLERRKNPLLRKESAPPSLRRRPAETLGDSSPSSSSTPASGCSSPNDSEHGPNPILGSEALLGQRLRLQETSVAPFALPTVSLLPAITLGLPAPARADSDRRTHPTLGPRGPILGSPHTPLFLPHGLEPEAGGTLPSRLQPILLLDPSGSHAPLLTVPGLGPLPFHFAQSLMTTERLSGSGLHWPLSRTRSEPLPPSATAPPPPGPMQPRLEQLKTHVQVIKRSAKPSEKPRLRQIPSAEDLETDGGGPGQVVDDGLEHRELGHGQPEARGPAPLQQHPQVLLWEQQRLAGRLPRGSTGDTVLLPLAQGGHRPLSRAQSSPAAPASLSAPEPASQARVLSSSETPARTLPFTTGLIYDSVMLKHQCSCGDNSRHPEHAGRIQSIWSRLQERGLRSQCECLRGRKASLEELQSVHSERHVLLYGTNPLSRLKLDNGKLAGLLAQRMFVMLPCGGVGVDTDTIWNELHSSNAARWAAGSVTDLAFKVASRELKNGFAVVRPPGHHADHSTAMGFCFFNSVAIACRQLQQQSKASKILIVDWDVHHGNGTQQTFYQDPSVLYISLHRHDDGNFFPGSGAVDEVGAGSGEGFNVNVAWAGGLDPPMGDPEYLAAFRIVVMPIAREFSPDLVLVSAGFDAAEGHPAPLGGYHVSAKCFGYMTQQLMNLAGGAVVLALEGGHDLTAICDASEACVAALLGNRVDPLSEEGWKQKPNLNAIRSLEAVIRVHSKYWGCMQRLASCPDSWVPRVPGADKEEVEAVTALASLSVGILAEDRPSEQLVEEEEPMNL

[10] = Toxicity in BALB/cAnNCrl mouse xenografted with human HCT116 cells assessed as effect on spleen morphological changes at 15 to 30 mg/kg, po administered on day 1 to day 19 measured on day 19 by hematoxylin and eosin staining based assay; type: organism-based; details: in vivo; procedure, shortened: as §1
[11] = Tmax in Sprague-Dawley rat at 30 mg/kg, iv administered as bolus dose measured up to 1440 mins by UPLC-QTOF/MS analysis; type: ADME, organism-based; details: in vivo

Histone deacetylase 9, sequence (Q9UKV0 whole entry, the tested form may be a part): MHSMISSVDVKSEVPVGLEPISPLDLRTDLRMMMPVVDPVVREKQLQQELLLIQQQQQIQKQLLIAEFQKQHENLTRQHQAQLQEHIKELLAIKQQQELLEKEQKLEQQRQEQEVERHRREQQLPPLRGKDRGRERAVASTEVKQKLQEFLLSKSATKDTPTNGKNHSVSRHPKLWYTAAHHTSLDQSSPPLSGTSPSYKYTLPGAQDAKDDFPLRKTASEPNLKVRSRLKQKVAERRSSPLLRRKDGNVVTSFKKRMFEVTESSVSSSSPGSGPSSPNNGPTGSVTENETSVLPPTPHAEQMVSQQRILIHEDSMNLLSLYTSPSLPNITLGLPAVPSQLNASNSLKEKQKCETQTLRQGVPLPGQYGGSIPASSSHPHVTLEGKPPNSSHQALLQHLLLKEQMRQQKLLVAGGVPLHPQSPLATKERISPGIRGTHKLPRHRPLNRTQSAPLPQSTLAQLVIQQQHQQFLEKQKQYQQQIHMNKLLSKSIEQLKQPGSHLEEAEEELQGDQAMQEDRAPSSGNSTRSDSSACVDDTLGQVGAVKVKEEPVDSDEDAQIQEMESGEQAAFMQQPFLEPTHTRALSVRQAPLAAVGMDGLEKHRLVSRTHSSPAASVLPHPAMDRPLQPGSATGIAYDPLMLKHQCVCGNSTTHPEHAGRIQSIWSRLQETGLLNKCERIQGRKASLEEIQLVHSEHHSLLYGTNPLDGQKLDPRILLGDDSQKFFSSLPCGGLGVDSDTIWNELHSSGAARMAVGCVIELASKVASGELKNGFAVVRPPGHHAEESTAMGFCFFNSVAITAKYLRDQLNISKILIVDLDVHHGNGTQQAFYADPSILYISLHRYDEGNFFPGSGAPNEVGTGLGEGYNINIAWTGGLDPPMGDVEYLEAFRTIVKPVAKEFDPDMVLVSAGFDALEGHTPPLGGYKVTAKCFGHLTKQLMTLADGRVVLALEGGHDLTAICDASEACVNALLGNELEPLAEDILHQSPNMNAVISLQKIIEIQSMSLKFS
Polyamine deacetylase HDAC10, sequence (Q969S8 whole entry, the tested form may be a part): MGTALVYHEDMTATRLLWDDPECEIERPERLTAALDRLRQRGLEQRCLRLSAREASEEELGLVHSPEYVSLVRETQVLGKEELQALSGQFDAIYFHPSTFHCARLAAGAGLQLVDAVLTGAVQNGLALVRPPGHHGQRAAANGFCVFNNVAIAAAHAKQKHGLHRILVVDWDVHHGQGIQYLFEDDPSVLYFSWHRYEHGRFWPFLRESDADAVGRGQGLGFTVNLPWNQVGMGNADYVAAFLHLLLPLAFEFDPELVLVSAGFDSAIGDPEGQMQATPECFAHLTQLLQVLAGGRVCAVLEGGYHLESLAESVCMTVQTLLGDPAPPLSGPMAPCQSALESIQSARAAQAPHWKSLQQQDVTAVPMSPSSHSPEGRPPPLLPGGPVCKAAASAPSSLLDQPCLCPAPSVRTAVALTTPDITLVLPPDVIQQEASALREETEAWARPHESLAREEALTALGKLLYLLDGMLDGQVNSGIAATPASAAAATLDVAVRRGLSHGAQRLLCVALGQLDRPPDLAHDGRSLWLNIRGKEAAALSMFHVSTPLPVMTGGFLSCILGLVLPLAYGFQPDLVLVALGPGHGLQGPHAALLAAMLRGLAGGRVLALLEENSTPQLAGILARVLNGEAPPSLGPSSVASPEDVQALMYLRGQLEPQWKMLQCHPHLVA
Bromodomain-containing protein 3, sequence (Q15059 whole entry, the tested form may be a part): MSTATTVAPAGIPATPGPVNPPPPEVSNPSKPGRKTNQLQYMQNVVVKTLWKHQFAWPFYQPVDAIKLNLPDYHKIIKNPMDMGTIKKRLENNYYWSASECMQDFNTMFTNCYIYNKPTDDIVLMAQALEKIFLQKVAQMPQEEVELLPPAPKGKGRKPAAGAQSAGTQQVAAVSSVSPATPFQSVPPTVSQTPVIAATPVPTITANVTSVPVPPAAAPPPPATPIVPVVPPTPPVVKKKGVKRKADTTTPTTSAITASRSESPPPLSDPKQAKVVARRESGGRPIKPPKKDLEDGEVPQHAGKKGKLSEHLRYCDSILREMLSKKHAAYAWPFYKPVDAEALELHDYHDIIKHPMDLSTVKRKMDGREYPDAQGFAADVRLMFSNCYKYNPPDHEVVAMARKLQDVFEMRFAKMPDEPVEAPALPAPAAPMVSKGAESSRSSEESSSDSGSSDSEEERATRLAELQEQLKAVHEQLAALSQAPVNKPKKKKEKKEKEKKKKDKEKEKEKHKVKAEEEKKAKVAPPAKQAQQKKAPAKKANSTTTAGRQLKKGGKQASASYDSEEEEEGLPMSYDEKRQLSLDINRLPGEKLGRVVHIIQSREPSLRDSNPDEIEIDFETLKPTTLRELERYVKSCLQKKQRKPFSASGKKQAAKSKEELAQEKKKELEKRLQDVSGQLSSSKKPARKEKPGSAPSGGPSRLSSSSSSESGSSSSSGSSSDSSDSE
Histone deacetylase 4, sequence (P56524 whole entry, the tested form may be a part): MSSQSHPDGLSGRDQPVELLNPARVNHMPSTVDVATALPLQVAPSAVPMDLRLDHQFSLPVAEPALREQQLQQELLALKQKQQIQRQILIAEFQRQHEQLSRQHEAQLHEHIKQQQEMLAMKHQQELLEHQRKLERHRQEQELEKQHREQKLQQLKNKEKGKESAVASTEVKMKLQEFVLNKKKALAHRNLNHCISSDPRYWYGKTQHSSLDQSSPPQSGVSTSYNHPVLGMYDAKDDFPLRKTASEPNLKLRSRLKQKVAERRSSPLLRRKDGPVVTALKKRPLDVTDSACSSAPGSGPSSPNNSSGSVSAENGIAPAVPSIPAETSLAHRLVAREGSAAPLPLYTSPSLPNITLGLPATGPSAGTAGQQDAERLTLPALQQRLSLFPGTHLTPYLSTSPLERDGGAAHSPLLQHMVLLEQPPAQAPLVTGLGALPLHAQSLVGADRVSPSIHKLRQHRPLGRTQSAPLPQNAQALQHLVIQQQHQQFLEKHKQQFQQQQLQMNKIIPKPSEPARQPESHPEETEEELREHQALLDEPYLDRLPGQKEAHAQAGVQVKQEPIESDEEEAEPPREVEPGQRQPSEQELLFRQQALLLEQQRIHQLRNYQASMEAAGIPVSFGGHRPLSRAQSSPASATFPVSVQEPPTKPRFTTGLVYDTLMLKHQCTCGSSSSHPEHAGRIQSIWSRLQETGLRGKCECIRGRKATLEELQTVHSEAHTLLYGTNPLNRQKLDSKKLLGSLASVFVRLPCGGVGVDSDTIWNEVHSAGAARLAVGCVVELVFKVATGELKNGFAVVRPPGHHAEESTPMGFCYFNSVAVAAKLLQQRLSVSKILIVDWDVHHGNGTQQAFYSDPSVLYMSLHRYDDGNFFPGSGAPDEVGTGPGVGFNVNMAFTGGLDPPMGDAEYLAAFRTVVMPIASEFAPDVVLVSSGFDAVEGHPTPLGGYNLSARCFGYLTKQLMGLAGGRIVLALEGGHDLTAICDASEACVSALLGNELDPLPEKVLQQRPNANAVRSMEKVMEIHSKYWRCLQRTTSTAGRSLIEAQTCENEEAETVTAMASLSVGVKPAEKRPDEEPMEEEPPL

pIC50 [1]: < 4.70 | pIC50 (SW-620): 5.75 | pIC50 (Histone deacetylase 4): < 5.00 | inhibition [7]: inactive | pIC50 (Histone deacetylase 9): < 5.00 | pIC50 [9]: 6.03 | pIC50 (Histone deacetylase 7): < 5.00
Compound: Cc1cc(-c2nc3sc4c(c3c(=O)[nH]2)CCN(C)C4)cc(C)c1OCCCCCC(=O)NO
Activity [2]: Non-Toxic | Activity (HCT-116 [3]): 7.01% | half-life [4]: 4.8 h | Activity (Mus musculus): inactive | Activity (SW480): Active | Activity (HCT-116 [5]): 35.8% | inhibition (Homo sapiens): Active | Activity [6]: Non-Toxic | Activity (HCT-116 [8]): 8.2% | Activity [10]: Non-Toxic | Tmax [11]: 7.2 min
